Assay results from ChEMBL document CHEMBL1149321, “Synthesis, radiosynthesis, and biological evaluation of carbon-11 and iodine-123 labeled 2beta-carbomethoxy-3beta-[4'-((Z)-2-haloethenyl)phenyl]tropanes: candidate radioligands for in vivo imaging of the serotonin transporter” (J Med Chem, 2004).

Key:
Rattus norvegicus [1] = test: Distribution in rest of rat brain after intravenous administration by using [123I]ZIET after 30 min; assay type: ADME, organism-based; conditions: in vivo, 0.5 h
Method in brief: (§1)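 Male Sprague–Dawley rats (200–250 g), fed ad libitum, given ~20 μCi radiotracer iv via tail-vein cannula in 0.2 mL 10% ethanol/saline under ketamine/xylazine im anesthesia. Killed at 5, 30, 60 or 120 min (n = 5; n = 4 at 120 min). Brain regions dissected, weighed, gamma-counted with dose standards, decay-corrected; mean %ID/g ± SE.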

Rattus norvegicus [2] = test: Distribution of the radio labelled compound in hypothalamus of rat brain after intravenous administration in presence of reboxetine after 60 min; assay type: ADME, organism-based; conditions: in vivo, 1 h
Method in brief: (§2)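 Male Sprague–Dawley rats (200–250 g) under ketamine/xylazine anaesthesia with tail-vein cannulas. Blocker or none given 15 min before ~20 μCi [123I] tracer iv in 0.2 mL 10% ethanol/saline; blocker dose 4 mg/kg.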

Rattus norvegicus [3] = test: Distribution of the radio labelled compound in cerebellum of rat brain after intravenous administration in presence of citalopram after 60 min; assay type: ADME, organism-based; conditions: in vivo, 1 h; method in brief: as §2
[4] = Ratio of radioactivity in occipital cortex of rat brain to that of rat cerebellum after intravenous administration after 60 min; assay type: functional
Method in brief: (§3)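 Male Sprague–Dawley rats (200–250 g) given ~20 μCi [123I] tracer iv in 0.2 mL 10% ethanol/saline under ketamine/xylazine; killed at 5, 30, 60, 120 min (n = 5; n = 4 at 120 min). Brain regions dissected, gamma counted, decay-corrected to %ID/g; regional uptake divided by cerebellum.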

[5] = Ratio of radioactivity in hippocampus of rat brain to that of rat cerebellum after intravenous administration after 120 min; assay type: functional; method in brief: as §3
Rattus norvegicus [6] = test: Distribution in striatum of rat brain after intravenous administration by using [123I]ZIET after 120 min; assay type: ADME, organism-based; conditions: in vivo, 2 h; method in brief: as §1
Rattus norvegicus [7] = test: Distribution in brainstem of rat brain after intravenous administration by using [123I]ZIET after 30 min; assay type: ADME, organism-based; conditions: in vivo, 0.5 h; method in brief: as §1
Rattus norvegicus [8] = test: Distribution in brainstem of rat brain after intravenous administration by using [123I]ZIET after 5 min; assay type: ADME, organism-based; conditions: in vivo; method in brief: as §1
Rattus norvegicus [9] = test: Distribution in occipital cortex of rat brain after intravenous administration by using [123I]ZIET after 120 min; assay type: ADME, organism-based; conditions: in vivo, 2 h; method in brief: as §1
Rattus norvegicus [10] = test: Distribution in thyroid of rat brain after intravenous administration by using [123I]ZIET after 60 min; assay type: ADME, organism-based, Thyroid gland; conditions: in vivo, 1 h; method in brief: as §1
Rattus norvegicus [11] = test: Distribution of the radio labelled compound in hypothalamus of rat brain after intravenous administration in presence of RTI-113 after 60 min; assay type: ADME, organism-based; conditions: in vivo, 1 h; method in brief: as §2
Rattus norvegicus [12] = test: Distribution in rest of rat brain after intravenous administration by using [123I]ZIET after 120 min; assay type: ADME, organism-based; conditions: in vivo, 2 h; method in brief: as §1
Rattus norvegicus [13] = test: Distribution of the radio labelled compound in occipital cortex of rat brain after intravenous administration in presence of reboxetine after 60 min; assay type: ADME, organism-based; conditions: in vivo, 1 h; method in brief: as §2
Rattus norvegicus [14] = test: Distribution in occipital cortex of rat brain after intravenous administration by using [123I]ZIET after 5 min; assay type: ADME, organism-based; conditions: in vivo; method in brief: as §1
[15] = Ratio of radioactivity in rest of rat brain to that of rat cerebellum after intravenous administration after 30 min; assay type: functional; method in brief: as §3
Rattus norvegicus [16] = test: Distribution of the radio labelled compound in blood of rat brain after intravenous administration in absence of blocker after 60 min; assay type: ADME, organism-based; conditions: in vivo, 1 h
Method in brief: (§4)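 Male Sprague–Dawley rats (200–250 g), ketamine/xylazine anesthesia, tail-vein cannula. Blocker (4 mg/kg) or nothing given 15 min before iv [123I]ZIET in 10% ethanol/saline. Killed 60 min post-tracer.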

Rattus norvegicus [17] = test: Distribution of the radio labelled compound in hypothalamus of rat brain after intravenous administration in presence of citalopram after 60 min; assay type: ADME, organism-based; conditions: in vivo, 1 h; method in brief: as §2
Rattus norvegicus [18] = test: Distribution of the radio labelled compound in frontal cortex of rat brain after intravenous administration in presence of citalopram after 60 min; assay type: ADME, organism-based; conditions: in vivo, 1 h; method in brief: as §2
Rattus norvegicus [19] = test: Distribution of the radio labelled compound in hypothalamus of rat brain after intravenous administration in absence of blocker after 60 min; assay type: ADME, organism-based; conditions: in vivo, 1 h; method in brief: as §2
[20] = Ratio of radioactivity in occipital cortex of rat brain to that of rat cerebellum after intravenous administration after 30 min; assay type: functional; method in brief: as §3
[21] = Ratio of radioactivity in frontal cortex of rat brain to that of rat cerebellum after intravenous administration after 30 min; assay type: functional; method in brief: as §3
[22] = Ratio of radioactivity in occipital cortex of rat brain to that of rat cerebellum after intravenous administration after 5 min; assay type: functional; method in brief: as §3
[23] = Ratio of radioactivity in brainstem of rat brain to that of rat cerebellum after intravenous administration after 120 min; assay type: functional; method in brief: as §3
[24] = Ratio of radioactivity in rest of rat brain to that of rat cerebellum after intravenous administration after 120 min; assay type: functional; method in brief: as §3
Rattus norvegicus [25] = test: Distribution in rest of rat brain after intravenous administration by using [123I]ZIET after 60 min; assay type: ADME, organism-based; conditions: in vivo, 1 h; method in brief: as §1
Rattus norvegicus [26] = test: Distribution in hippocampus of rat brain after intravenous administration by using [123I]ZIET after 30 min; assay type: ADME, organism-based; conditions: in vivo, 0.5 h; method in brief: as §1
[27] = Ratio of radioactivity in hippocampus of rat brain to that of rat cerebellum after intravenous administration after 5 min; assay type: functional; method in brief: as §3
Rattus norvegicus [28] = test: Distribution in hypothalamus of rat brain after intravenous administration by using [123I]ZIET after 5 min; assay type: ADME, organism-based; conditions: in vivo; method in brief: as §1
Rattus norvegicus [29] = test: Distribution of the radio labelled compound in frontal cortex of rat brain after intravenous administration in presence of reboxetine after 60 min; assay type: ADME, organism-based; conditions: in vivo, 1 h; method in brief: as §2
Rattus norvegicus [30] = test: Distribution of the radio labelled compound in blood of rat brain after intravenous administration in presence of RTI-113 after 60 min; assay type: ADME, organism-based; conditions: in vivo, 1 h; method in brief: as §4
Rattus norvegicus [31] = test: Distribution of the radio labelled compound in rest of rat brain after intravenous administration in absence of blocker after 60 min; assay type: ADME, organism-based; conditions: in vivo, 1 h; method in brief: as §2
Rattus norvegicus [32] = test: Distribution of the radio labelled compound in hippocampus of rat brain after intravenous administration in absence of blocker after 60 min; assay type: ADME, organism-based; conditions: in vivo, 1 h; method in brief: as §2
Rattus norvegicus [33] = test: Distribution in occipital cortex of rat brain after intravenous administration by using [123I]ZIET after 30 min; assay type: ADME, organism-based; conditions: in vivo, 0.5 h; method in brief: as §1
Rattus norvegicus [34] = test: Distribution of the radio labelled compound in blood of rat brain after intravenous administration in presence of reboxetine after 60 min; assay type: ADME, organism-based; conditions: in vivo, 1 h; method in brief: as §4
Rattus norvegicus [35] = test: Distribution in brainstem of rat brain after intravenous administration by using [123I]ZIET after 120 min; assay type: ADME, organism-based; conditions: in vivo, 2 h; method in brief: as §1
Rattus norvegicus [36] = test: Distribution of the radio labelled compound in thyroid of rat brain after intravenous administration in presence of RTI-113 after 60 min; assay type: ADME, organism-based, Thyroid gland; conditions: in vivo, 1 h; method in brief: as §2
Rattus norvegicus [37] = test: Distribution of the radio labelled compound in occipital cortex of rat brain after intravenous administration in presence of citalopram after 60 min; assay type: ADME, organism-based; conditions: in vivo, 1 h; method in brief: as §2
[38] = Ratio of radioactivity in hippocampus of rat brain to that of rat cerebellum after intravenous administration after 60 min; assay type: functional; method in brief: as §3
[39] = Ratio of radioactivity in frontal cortex of rat brain to that of rat cerebellum after intravenous administration after 120 min; assay type: functional; method in brief: as §3
Rattus norvegicus [40] = test: Distribution of the radio labelled compound in occipital cortex of rat brain after intravenous administration in absence of blocker after 60 min; assay type: ADME, organism-based; conditions: in vivo, 1 h; method in brief: as §2
Rattus norvegicus [41] = test: Distribution of the radio labelled compound in brainstem of rat brain after intravenous administration in presence of reboxetine after 60 min; assay type: ADME, organism-based; conditions: in vivo, 1 h; method in brief: as §4
Rattus norvegicus [42] = test: Distribution in blood of rat brain after intravenous administration by using [123I]ZIET after 120 min; assay type: ADME, organism-based; conditions: in vivo, 2 h; method in brief: as §1
Rattus norvegicus [43] = test: Distribution in hypothalamus of rat brain after intravenous administration by using [123I]ZIET after 30 min; assay type: ADME, organism-based; conditions: in vivo, 0.5 h; method in brief: as §1
Rattus norvegicus [44] = test: Distribution in cerebellum of rat brain after intravenous administration by using [123I]ZIET after 30 min; assay type: ADME, organism-based; conditions: in vivo, 0.5 h; method in brief: as §1

COC(=O)C1C(c2ccc(/C=C\[123I])cc2)CC2CCC1N2C (centres undefined)
Activity (Rattus norvegicus [1]): 0.66 | Activity (Rattus norvegicus [2]): 0.46 | Activity (Rattus norvegicus [3]): 0.1 | Ratio [4]: 2.3 | Ratio [5]: 3.4 | Activity (Rattus norvegicus [6]): 0.52 | Activity (Rattus norvegicus [7]): 0.65 | Activity (Rattus norvegicus [8]): 0.35 | Activity (Rattus norvegicus [9]): 0.42 | Activity (Rattus norvegicus [10]): 1.11 | Activity (Rattus norvegicus [11]): 0.55 | Activity (Rattus norvegicus [12]): 0.39 | Activity (Rattus norvegicus [13]): 0.42 | Activity (Rattus norvegicus [14]): 0.45 | Ratio [15]: 1.6 | Activity (Rattus norvegicus [16]): 0.22 | Activity (Rattus norvegicus [17]): 0.2 | Activity (Rattus norvegicus [18]): 0.21 | Activity (Rattus norvegicus [19]): 0.42 | Ratio [20]: 1.8 | Ratio [21]: 2 | Ratio [22]: 1.3 | Ratio [23]: 3 | Ratio [24]: 2.8 | Activity (Rattus norvegicus [25]): 0.54 | Activity (Rattus norvegicus [26]): 0.72 | Ratio [27]: 1.1 | Activity (Rattus norvegicus [28]): 0.36 | Activity (Rattus norvegicus [29]): 0.47 | Activity (Rattus norvegicus [30]): 0.24 | Activity (Rattus norvegicus [31]): 0.37 | Activity (Rattus norvegicus [32]): 0.4 | Activity (Rattus norvegicus [33]): 0.76 | Activity (Rattus norvegicus [34]): 0.26 | Activity (Rattus norvegicus [35]): 0.41 | Activity (Rattus norvegicus [36]): 1.01 | Activity (Rattus norvegicus [37]): 0.2 | Ratio [38]: 2.3 | Ratio [39]: 3.4 | Activity (Rattus norvegicus [40]): 0.46 | Activity (Rattus norvegicus [41]): 0.36 | Activity (Rattus norvegicus [42]): 0.38 | Activity (Rattus norvegicus [43]): 0.68 | Activity (Rattus norvegicus [44]): 0.42
